Results reported in ChEMBL document CHEMBL3112425, “Design, synthesis, and structure-activity relationship studies of a potent PACE4 inhibitor” (J Med Chem, 2014).
One block for each molecule: values may come before it. Square brackets hold non-standard residues; d marks the D form. Peptide text beside a SMILES is read from it. * marks the point of attachment. Phe(4-guanidino) = N=C(N)Nc1ccc(C[C@H](N)C(=O)O)cc1; NH(4-amidinobenzyl) = N=C(N)c1ccc(CN*)cc1; X2 = N=C(N)NCCCN(CC(N)=O)N*; Nle = CCCC[C@H](N)C(=O)O

Assays:
Furin = Furin (Homo sapiens, UniProt P09958); experiment: Inhibition of human recombinant furin expressed in drosophila schneider 2 cells using pyroGlu-Arg-Thr-Lys-Arg-AMC as substrate after 1 hr
How it was run: (§1)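 Human enzymes were expressed in Drosophila S2 cells and purified. Fluorogenic pyroGlu-RTKR-AMC was used at fixed concentration with varied inhibitor, 37 °C over 1 h. Buffers: furin, 100 mM Hepes pH 7.5, 1 mM CaCl2, 1 mM β-mercaptoethanol, 1.8 mg/mL BSA; PACE4 and PC7, 20 mM Bis-Tris pH 6.5, 1 mM CaCl2, 1.8 mg/mL BSA; PC2, same buffer at pH 5.7. Ki from IC50 (Cheng–Prusoff), or apparent Ki (Morrison) for tight binders. Triplicate, mean ± SD.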

[1] = target: T1, Proprotein convertase subtilisin/kexin type 6 (Homo sapiens, UniProt P29122); experiment: Inhibition of human recombinant PACE4 expressed in drosophila schneider 2 cells using pyroGlu-Arg-Thr-Lys-Arg-AMC as substrate after 1 hr; how it was run: as §1
T1 sequence (P29122 whole entry): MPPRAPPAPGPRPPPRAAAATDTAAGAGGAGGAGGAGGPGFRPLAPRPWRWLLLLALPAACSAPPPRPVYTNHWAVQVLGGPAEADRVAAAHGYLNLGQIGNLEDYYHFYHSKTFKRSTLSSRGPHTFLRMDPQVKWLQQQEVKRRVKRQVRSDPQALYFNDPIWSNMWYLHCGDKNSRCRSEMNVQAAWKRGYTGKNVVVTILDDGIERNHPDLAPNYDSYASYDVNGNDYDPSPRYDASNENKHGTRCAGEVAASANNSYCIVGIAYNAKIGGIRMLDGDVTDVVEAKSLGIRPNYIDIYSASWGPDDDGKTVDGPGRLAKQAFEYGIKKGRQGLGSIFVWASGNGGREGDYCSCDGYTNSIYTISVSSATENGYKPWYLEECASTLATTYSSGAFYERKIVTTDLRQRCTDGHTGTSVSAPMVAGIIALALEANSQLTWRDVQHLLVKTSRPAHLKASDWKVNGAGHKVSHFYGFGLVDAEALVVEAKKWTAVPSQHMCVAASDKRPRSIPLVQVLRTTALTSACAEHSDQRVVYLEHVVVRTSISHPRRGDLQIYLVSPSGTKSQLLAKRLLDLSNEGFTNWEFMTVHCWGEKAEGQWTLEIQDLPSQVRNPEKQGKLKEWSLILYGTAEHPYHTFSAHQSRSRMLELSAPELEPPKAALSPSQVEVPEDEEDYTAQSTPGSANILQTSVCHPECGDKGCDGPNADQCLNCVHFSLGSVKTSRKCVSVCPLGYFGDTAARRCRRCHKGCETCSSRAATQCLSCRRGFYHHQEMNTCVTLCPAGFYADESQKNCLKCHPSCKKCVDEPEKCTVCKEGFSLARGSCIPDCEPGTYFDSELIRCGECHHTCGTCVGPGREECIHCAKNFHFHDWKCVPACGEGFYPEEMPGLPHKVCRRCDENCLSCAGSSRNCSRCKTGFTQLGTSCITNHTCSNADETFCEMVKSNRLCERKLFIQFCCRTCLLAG

PC-3 [2] = experiment: Cytotoxicity against human PC3 cells up to 350 uM after 72 hrs by MTT assay; type: functional
How it was run: (§2)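 Prostate cancer cells were kept in RPMI 1640 at 37 °C, 5% CO2, with 5% FBS for DU145 and 10% FBS for LNCaP and PC3. After 24 h, medium was changed and peptides added at various concentrations, up to 350 μM. Viability was read by MTT after 72 h treatment. IC50 from dose–response curves, triplicate, mean ± SEM.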

LNCaP = experiment: Cytotoxicity against human LNCAP cells after 72 hrs by MTT assay; type: functional, cell-based; how it was run: as §2
DU-145 = experiment: Cytotoxicity against human DU145 cells after 72 hrs by MTT assay; type: functional, cell-based; conditions: DU-145, 72 h; how it was run: as §2
[3] = Half life in CD-1 mouse plasma at 0.5 ug/uL by RP-HPLC analysis; type: ADME, cell-free
How it was run: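 Peptides at 0.5 μg/μL were incubated at 37 °C in heparinized plasma pooled from mixed-sex CD1 mice. At each time point the reaction was stopped with 1 M guanidinium-HCl, then acetonitrile, and proteins were spun out. Supernatant peptide AUC (RP-HPLC) was compared with non-incubated samples. Half-life came from a one-phase decay fit. Run ≥3 times, duplicate per time point.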

[4] = Acute toxicity in human DU145 cells assessed as cell death/lysis at 100 uM after 4 hrs by LDH assay; type: cell-based, DU-145; conditions: read-out: INH
How it was run: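 DU145 cells (RPMI 1640, 5% FBS, 37 °C, 5% CO2) plated; 24 h later peptides added at 100 μM. After 4 h, release of lactate dehydrogenase into the medium was quantified enzymatically with a commercial LDH cytotoxicity kit as the measure of acute membrane damage/lysis.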

Plasma = experiment: Drug degradation in CD-1 mouse plasma at 0.5 ug/uL after 30 mins by MALDI-TOF MS analysis; type: ADME, cell-free; conditions: 0.5 h
How it was run: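 For fragment mapping, 100 μg peptide was incubated in murine plasma at 37 °C. At each time point, plasma samples were quenched with 3% TFA. Proteins were precipitated with 2 volumes acetonitrile and centrifuged at 17 000g. Supernatants were analyzed by MALDI-TOF MS for C-terminally truncated fragments.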

PC-3 [5] = experiment: Cytotoxicity against human PC3 cells after 72 hrs by MTT assay; type: functional, cell-based; conditions: PC-3, 72 h; how it was run: as §2

Chain of Furin (P09958 whole entry): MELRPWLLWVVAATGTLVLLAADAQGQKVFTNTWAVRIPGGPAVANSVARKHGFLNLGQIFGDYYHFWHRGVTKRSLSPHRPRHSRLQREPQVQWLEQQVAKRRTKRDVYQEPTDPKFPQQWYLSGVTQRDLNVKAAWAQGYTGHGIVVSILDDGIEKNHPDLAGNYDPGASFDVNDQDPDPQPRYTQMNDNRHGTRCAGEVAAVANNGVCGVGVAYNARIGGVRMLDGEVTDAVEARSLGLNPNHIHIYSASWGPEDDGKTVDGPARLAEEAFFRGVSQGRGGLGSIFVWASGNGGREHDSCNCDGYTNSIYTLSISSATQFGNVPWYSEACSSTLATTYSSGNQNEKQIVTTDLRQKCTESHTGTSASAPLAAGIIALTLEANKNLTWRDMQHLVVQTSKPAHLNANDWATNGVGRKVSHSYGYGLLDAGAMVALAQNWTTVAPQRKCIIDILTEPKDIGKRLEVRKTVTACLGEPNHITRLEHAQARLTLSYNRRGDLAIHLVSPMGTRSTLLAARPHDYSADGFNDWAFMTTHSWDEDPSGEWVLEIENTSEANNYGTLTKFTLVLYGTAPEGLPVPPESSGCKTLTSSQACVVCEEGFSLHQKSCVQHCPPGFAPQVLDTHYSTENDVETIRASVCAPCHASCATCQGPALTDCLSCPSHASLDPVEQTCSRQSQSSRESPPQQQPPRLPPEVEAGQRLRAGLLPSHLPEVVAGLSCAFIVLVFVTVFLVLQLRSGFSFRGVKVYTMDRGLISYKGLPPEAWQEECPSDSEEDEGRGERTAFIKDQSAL

Compound: CCCC[C@H](NC(=O)[C@H](CC(C)C)NC(=O)[C@H](CC(C)C)NC(=O)[C@H](CC(C)C)NC(C)=O)C(=O)N[C@@H](CCCNC(=N)N)C(=O)N[C@H](C(=O)N[C@@H](CCCCN)C(=O)N[C@@H](CCCNC(=N)N)C(N)=O)C(C)C (Ac-LLL[Nle]RVKR-NH2)
inhibition (INH) (PC-3 [2]): <50% | IC50 (LNCaP): 220 µM | IC50 (DU-145): 110 µM

Compound: CC(=O)N[C@@H](CC(C)C)C(=O)N[C@H](CC(C)C)C(=O)N[C@@H](CC(C)C)C(=O)N[C@@H](CC(C)C)C(=O)N[C@@H](CCCN=C(N)N)C(=O)N[C@H](C(=O)N[C@@H](CCCCN)C(=O)N[C@@H](CCCN=C(N)N)C(N)=O)C(C)C
Ki (Furin): 2.8 µM | Ki [1]: 0.7 µM

Compound: CC(=O)N[C@@H](CC(C)C)C(=O)N[C@@H](CC(C)C)C(=O)N[C@@H](CC(C)C)C(=O)N[C@@H](CC(C)C)C(=O)N[C@@H](CCCNC(=N)N)C(=O)N[C@H](C(=O)N[C@@H](CCCCN)C(=O)NN(CCCNC(=N)N)CC(N)=O)C(C)C (Ac-LLLLRVK-X2)
Ki (Furin): 1.12 µM | Ki [1]: 0.4 µM | inhibition (INH) (PC-3 [2]): <50% | half-life at 0.5 ug/uL [3]: 5.6 h | IC50 (LNCaP): 240 µM | cytotoxicity at 4 h, 100 µM [4]: < 5% | IC50 (DU-145): 270 µM

Compound: CCCC[C@H](NC(=O)[C@H](CC(C)C)NC(C)=O)C(=O)N[C@@H](CC(C)C)C(=O)N[C@@H](CC(C)C)C(=O)N[C@@H](CCCNC(=N)N)C(=O)N[C@H](C(=O)N[C@@H](CCCCN)C(=O)N[C@@H](CCCNC(=N)N)C(N)=O)C(C)C (Ac-L[Nle]LLRVKR-NH2)
Ki (Furin): 0.98 µM | Ki [1]: 0.039 µM

Compound: CCCC[C@H](NC(=O)[C@H](CC(C)C)NC(=O)[C@H](CC(C)C)NC(=O)[C@H](CC(C)C)NC(C)=O)C(=O)N[C@@H](CCCN=C(N)N)C(=O)N[C@H](C(=O)N[C@@H](CCCCN)C(=O)N[C@@H](CCCN=C(N)N)C(N)=O)C(C)C (Ac-LLL[Nle]RVKR-NH2)
Ki (Furin): 0.56 µM | Ki [1]: 0.027 µM | cytotoxicity at 4 h, 100 µM [4]: < 5%

Compound: CC(=O)N[C@@H](CC(C)C)C(=O)N[C@@H](CC(C)C)C(=O)N[C@@H](CC(C)C)C(=O)N[C@@H](CC(C)C)C(=O)N[C@@H](CCCNC(=N)N)C(=O)N[C@H](C(=O)N[C@@H](CCCCN)C(=O)N[C@@H](Cc1ccc(NC(=N)N)cc1)C(N)=O)C(C)C (Ac-LLLLRVK[Phe(4-guanidino)]-NH2)
Ki (Furin): 11 µM | Ki [1]: 0.96 µM

Compound: CC(=O)N[C@@H](CC(C)C)C(=O)N[C@@H](CC(C)C)C(=O)N[C@H](CC(C)C)C(=O)N[C@@H](CC(C)C)C(=O)N[C@@H](CCCNC(=N)N)C(=O)N[C@H](C(=O)N[C@@H](CCCCN)C(=O)N[C@@H](CCCNC(=N)N)C(N)=O)C(C)C
Ki (Furin): 0.98 µM | Ki [1]: 6.26 µM | inhibition (INH) (PC-3 [2]): <50% | IC50 (LNCaP): 130 µM | cytotoxicity at 4 h, 100 µM [4]: < 5% | IC50 (DU-145): 190 µM

Compound: CCCC[C@H](NC(=O)[C@H](CC(C)C)NC(C)=O)C(=O)N[C@@H](CCCC)C(=O)N[C@@H](CC(C)C)C(=O)N[C@@H](CCCN=C(N)N)C(=O)N[C@H](C(=O)N[C@@H](CCCCN)C(=O)N[C@@H](CCCN=C(N)N)C(N)=O)C(C)C (Ac-L[Nle][Nle]LRVKR-NH2)
Ki (Furin): 2.3 µM | Ki [1]: 0.17 µM

Compound: CC(=O)N[C@@H](CC(C)C)C(=O)N[C@@H](CC(C)C)C(=O)N[C@@H](CC(C)C)C(=O)N[C@H](CC(C)C)C(=O)N[C@@H](CCCNC(=N)N)C(=O)N[C@H](C(=O)N[C@@H](CCCCN)C(=O)N[C@@H](CCCNC(=N)N)C(N)=O)C(C)C
Ki (Furin): 9.55 µM | Ki [1]: 14 µM

Compound: CC(=O)N[C@@H](CC(C)C)C(=O)N[C@@H](CC(C)C)C(=O)N[C@@H](CC(C)C)C(=O)N[C@@H](CC(C)C)C(=O)N[C@@H](CCCNC(=N)N)C(=O)N[C@H](C(=O)N[C@@H](CCCCN)C(=O)NCc1ccc(C(=N)N)cc1)C(C)C (Ac-LLLLRVK-{NH(4-amidinobenzyl)})
IC50 (PC-3 [5]): 150 µM | IC50 (LNCaP): 40 µM | IC50 (DU-145): 25 µM

Compound: CCCC[C@H](NC(C)=O)C(=O)N[C@@H](CCCC)C(=O)N[C@@H](CC(C)C)C(=O)N[C@@H](CC(C)C)C(=O)N[C@@H](CCCN=C(N)N)C(=O)N[C@H](C(=O)N[C@@H](CCCCN)C(=O)N[C@@H](CCCN=C(N)N)C(N)=O)C(C)C
Ki (Furin): 0.95 µM | Ki [1]: 0.057 µM

More lines, main results first:

Ki (Furin): 2.1 µM | Ki [1]: 0.35 µM
Compound: CCCC[C@H](NC(=O)[C@H](CC(C)C)NC(=O)[C@H](CC(C)C)NC(C)=O)C(=O)N[C@@H](CCCC)C(=O)N[C@@H](CCCN=C(N)N)C(=O)N[C@H](C(=O)N[C@@H](CCCCN)C(=O)N[C@@H](CCCN=C(N)N)C(N)=O)C(C)C (Ac-LL[Nle][Nle]RVKR-NH2)

Ki (Furin): 1.07 µM | Ki [1]: 0.06 µM
Compound: CCCC[C@H](NC(C)=O)C(=O)N[C@@H](CCCC)C(=O)N[C@@H](CC(C)C)C(=O)N[C@@H](CCCC)C(=O)N[C@@H](CCCN=C(N)N)C(=O)N[C@H](C(=O)N[C@@H](CCCCN)C(=O)N[C@@H](CCCN=C(N)N)C(N)=O)C(C)C

Ki (Furin): 0.65 µM | Ki [1]: 0.021 µM
Compound: CCCC[C@H](NC(C)=O)C(=O)N[C@@H](CC(C)C)C(=O)N[C@@H](CC(C)C)C(=O)N[C@@H](CC(C)C)C(=O)N[C@@H](CCCNC(=N)N)C(=O)N[C@H](C(=O)N[C@@H](CCCCN)C(=O)N[C@@H](CCCNC(=N)N)C(N)=O)C(C)C
inhibition (INH) (PC-3 [2]): <50% | IC50 (LNCaP): 180 µM | cytotoxicity at 4 h, 100 µM [4]: < 5% | IC50 (DU-145): 150 µM

Ki (Furin): 0.68 µM | Ki [1]: 0.014 µM | Stability (Plasma): Unstable
Compound: CCCC[C@H](NC(C)=O)C(=O)N[C@@H](CC(C)C)C(=O)N[C@@H](CC(C)C)C(=O)N[C@@H](CCCC)C(=O)N[C@@H](CCCNC(=N)N)C(=O)N[C@H](C(=O)N[C@@H](CCCCN)C(=O)N[C@@H](CCCNC(=N)N)C(N)=O)C(C)C
inhibition (INH) (PC-3 [2]): <50% | IC50 (LNCaP): 90 µM | cytotoxicity at 4 h, 100 µM [4]: < 5% | IC50 (DU-145): 40 µM

Ki (Furin): 2.55 µM | Ki [1]: 0.5 µM
Compound: CCCC[C@H](NC(C)=O)C(=O)N[C@@H](CCCC)C(=O)N[C@@H](CCCC)C(=O)N[C@@H](CCCC)C(=O)N[C@@H](CCCNC(=N)N)C(=O)N[C@H](C(=O)N[C@@H](CCCCN)C(=O)N[C@@H](CCCNC(=N)N)C(N)=O)C(C)C
